This is one part of a sample in which hits are shown more often than they occur.
INS promoter act = activators of insulin promoter-driven GFP, primary screen, imaging, TRM-6 cells (human fetal islet line), eGFP reporter, cell count; plate-scaled: unstimulated 0, stimulated control 100; activation, % at 2 µM; hit rate 0.81% among 130,000;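 active = activation at 2 µM above a set limit, confirmed on inspection of the cell images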;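 also: share of cells whose green reporter signal exceeds an intensity cutoff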
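System – TRM-6 insulin promoter–eGFP reporter cells · Probe or stimulus – 0.75 µM tamoxifen as reporter inducer · Dosing – single-point 2 µM compound dose · Incubation – tamoxifen pre-incubation 15 h overnight, then compound exposure 48 h at 37 °C · Measured by – fixed-cell fluorescence microscopy, eGFP plus Hoechst · Evaluation – percent GFP-positive cells normalized to per-plate controls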
An asterisk follows results filed as active.

SMILES | INS promoter act
COCC(=O)Nc1nnc(Cc2ccc(OC)cc2)s1 | -6.7
Cc1ccccc1CN(CC(=O)Nc1cccc([N+](=O)[O-])c1)S(=O)(=O)c1ccc(Cl)cc1 | 0.0
COc1ccc(C(=O)Nc2cc(C(C)=O)c(/C=C/N(C)C)oc2=O)cc1 | -3.3
COC(=O)C(NC(=O)CNS(=O)(=O)c1ccc(Br)cc1)c1ccccc1 (stereo not given) | 275.0*
COc1ccc(NC(=O)COC(=O)c2ccc(OCc3ccccc3Cl)c(OC)c2)c(OC)c1 | -6.7
Fc1cc(F)c(F)c(SCCc2ccncc2)c1F | 3.6
CCC1CCCCN1CCCNC(=O)c1ccc2c(=O)n(Cc3ccc(OC)cc3)c(=O)[nH]c2c1 (stereo not given) | 8.6
COC(=O)CCC(=O)NN1C(=O)c2ccccc2C1=O | 9.5
CC(=O)c1ccc(N2CCN(C(=O)CCCn3c(=S)[nH]c4cc5c(cc4c3=O)OCO5)CC2)cc1 | 136.4*
CC(=O)C1=C(c2ccccc2)OC(N)=C(C#N)C1c1ccc(O)cc1 (stereo not given) | -9.4
CCC(=O)Nc1nc2nc(C)cc(=O)n2[nH]1 | -4.2
Cc1cc(SCC(=O)OCC(=O)N2CCN(C(=O)c3ccco3)CC2)c(C)cc1Br | -2.9
O=C(O)C1CCCN(C(=O)NCc2ccccc2)C1 (stereo not given) | 5.3
Cc1nn(Cc2c(F)c(F)c(F)c(F)c2F)c(C)c1NC(=O)c1c([N+](=O)[O-])c(C)nn1C | -9.9
CCc1c(C)nc(N)n2c(SCC(=O)N3CCCC(C)C3)nnc12 (stereo not given) | 181.8*
O=c1[nH]c2ccc(S(=O)(=O)N3CCCCC3)cc2[nH]1 | 6.1
COc1ccc(Cl)cc1NC(=O)C1CCCN(c2cc(C)nc3ncnn23)C1 (stereo not given) | -8.6
O=C(/C=C/c1ccc(Cl)cc1)Nn1c(-c2cccs2)nc2ccccc2c1=O | -6.7
c1ccc(-c2nc(-n3nc4ccccc4n3)nc3ccccc23)cc1 | 145.5*
COc1ccc(N2CCN(C(=O)c3cccc(N4C(=O)C5CC=CC(C)C5C4=O)c3)CC2)cc1 (stereo not given) | 10.0
CC(=O)NCCn1c(SCC(=O)NC2CCCCC2)nc2ccccc2c1=O | 7.1
Cn1c(SCC(=O)NCc2ccco2)nnc1-c1ccc(S(=O)(=O)N2CCOCC2)cc1 | -6.1
CN(C)C(=O)CN(c1ccc2c(c1)OCO2)S(C)(=O)=O | -71.4
O=C(NCc1ccco1)C1CCCN1S(=O)(=O)c1ccc2ccccc2c1 (stereo not given) | -5.7
CC(C)(C)C(=O)CC(=O)Nc1ccc(Cl)c(N)c1 | 0.0
SMILES | INS promoter act
COc1ccc(N(C(=O)c2ccco2)S(=O)(=O)c2ccc(F)cc2)cc1 | 456.3*
Nc1c(C(=O)Nc2ccc(S(=O)(=O)N3CCCC3)cc2)sc2nc3ccc(OC(F)(F)F)cc3cc12 | 231.0*
O=C(CSc1ccccn1)C12CC3CC(CC(C3)C1)C2 | 5.9
O=[N+]([O-])c1ccc(-c2ccc(/C=N/Nc3nc(NCc4ccccc4)nc(N4CCOCC4)n3)o2)cc1 | 200.0*
Cc1ccc(S(=O)(=O)NCC(=O)OCC(=O)Nc2cccc(S(=O)(=O)NC3=NCCCCC3)c2)cc1 | -77.8
CN(C)c1nc(Cl)nc(NCCOc2ccccc2)n1 | -65.5
CSc1nncc(-c2ccccc2)n1 | 0.0
CN(C(=O)c1ccccc1Cl)c1ccccc1 | 119.0
COc1cccc(-n2c(SCC(N)=O)nnc2-c2ccncc2)c1 | -90.9
CCCCNC(=S)NNC(=O)c1ccoc1C | 8.1
Cc1c(C(=O)Nc2ccc(F)cc2)oc2ccc(S(=O)(=O)N3CC(C)CC(C)C3)cc12 (stereo not given) | -71.0
COc1ccccc1Nc1nnc(C)c(=O)[nH]1 | -6.7
CC(C)(C)C(=O)NCCCc1ccccc1 | -2.9
O=[N+]([O-])c1ccc(Cl)cc1CNc1ccc(F)c(F)c1 | 0.0
Cc1onc(-c2ccccc2)c1C(=O)Nc1ccc(S(=O)(=O)N2CCCC2)cc1 | -77.8
CCOC(=O)CNC(=O)C(Cc1ccccc1)NS(=O)(=O)c1cccs1 (stereo not given) | 106.5
Cc1ccc(CCNC(=O)C23C[C@H]4C[C@@H](C2)CC(n2nnc(C)n2)(C4)C3)cc1 | 0.0
Cc1cc(NC(=O)c2cnn3c(C(F)F)cc(-c4ccccc4)nc23)no1 | 9.1
COC(=O)c1c([N+](=O)[O-])c(OC)c(OC)c(OC)c1[N+](=O)[O-] | 8.3
COc1ccccc1N1CCN(S(=O)(=O)c2ccc3c(c2)n(C)c(=O)n3C)CC1 | 114.8
CCOC(=O)N1CCN(C(=O)CCNS(=O)(=O)c2ccc3c(c2)c(=O)n(C)c(=O)n3C)CC1 | 292.9*
COc1ccc(-n2c(C)nc3cc(C(=O)O)ccc32)cc1 | 3.2
CC(C(=O)Nc1cccc(Br)c1)c1ccc([N+](=O)[O-])cc1 (stereo not given) | -6.9
Cc1cc(N2CCOCC2)nc2ccc(NC(=S)N3CCCCC3C)cc12 (stereo not given) | -72.7
O=C(Nc1ccccc1)C1CCCN1/C=C/C(=O)C(F)(F)F (stereo not given) | 8.3
SMILES | INS promoter act
c1cc2c(cc1CN1CCOCC1)OCO2 | 3.3
Cc1ccc(CNC(=O)C(Cc2ccccc2)NS(=O)(=O)c2cccs2)cc1 (stereo not given) | 96.4*
Cc1ncc([N+](=O)[O-])n1CCOC(=O)NC(NCc1ccccc1)C(Cl)(Cl)Cl (stereo not given) | 133.3*
O=S(=O)(NCC1CCCO1)c1cccc(S(=O)(=O)N2CCCC2)c1 (stereo not given) | 0.0
CC(=O)N(c1ccc(C(C)C)cc1)C1C=CS(=O)(=O)C1 (stereo not given) | 2.7
COc1ccccc1/C=N/NC(=O)c1ccc(Br)cc1 | 7.1
CCN(CCCNC(=O)CN1C(=O)COc2ccccc21)c1cccc(C)c1 | 0.0
